The subject of test [1] is Rattus norvegicus. As to the kind of experiment: In vivo inhibition of passive cutaneous anaphylaxis in rats when administered i.v. Type of test: functional. The note with it: iv, read-out: ID50 (the source's name). Put shortly: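 Rats (adult male Charles River, 140-160 g, six per group) were sensitized intradermally at two sites with reaginic rat antiserum to chicken ovalbumin. After 48 h, compound at 30, 10 or 3 mg/kg iv was given simultaneously with the iv challenge of 10 mg/kg ovalbumin in 1% Evans blue. Dermal bluing area was measured at 30 min, and percent inhibition was calculated. ID50 was taken graphically from the dose-response curve.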

For test [2], the system named is Rattus norvegicus. Kind of test: In vivo inhibition of passive cutaneous anaphylaxis in rats when administered i.p. In kind it is functional. The note with it: ip, read-out: ID50 (the source's name). The method, boiled down:
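Adult male Charles River rats (140-160 g, six per group) were sensitized intradermally at two sites with rat serum containing reaginic antibodies to chicken ovalbumin. After 48 h they were challenged iv with 10 mg/kg ovalbumin in 1% Evans blue. Compound was given ip 15 min before challenge. Bluing area was measured 30 min later, and percent inhibition was calculated. ID50 was read graphically from the dose-response curve.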

A value given as a limit tells only on which side of the number the result lay.

As to `CCCCc1ccc2c(c1)-c1nc(C(=O)O)cc(O)c1CS2.NCCO`, the figures for the ED50 with Rattus norvegicus [1] and in the test on Rattus norvegicus [2] were 12 mg/kg and 20 mg/kg, respectively.

`CCCCc1ccc2c(c1)-c1oc(C(=O)O)cc(=O)c1CS2.NCCO`: the ED50 was 19 mg/kg in the test with Rattus norvegicus [1] and above 30 mg/kg with Rattus norvegicus [2].

For the compound `Cc1ccc(Cl)c2c1SCc1c(O)cc(C(=O)O)nc1-2.NCCO`, the ED50 in the test with Rattus norvegicus [1] and in the test on Rattus norvegicus [2] was above 30 mg/kg each time.

As to `NCCO.O=C(O)c1cc(=O)c2c(o1)-c1ccccc1S(=O)(=O)C2`, the ED50 with Rattus norvegicus [1] is above 30 mg/kg; with Rattus norvegicus [2], above 100 mg/kg.

`Cc1c(-c2nn[nH]n2)oc2c(c1=O)CSc1ccccc1-2`: in the test with Rattus norvegicus [2], the ED50 is above 30 mg/kg.

In the case of `CC1Sc2ccccc2-c2oc(C(=O)O)cc(=O)c21.NCCO` (stereo not drawn), the ED50 with Rattus norvegicus [1] was determined as 8.4 mg/kg; with Rattus norvegicus [2] it was 29 mg/kg.

With `NCCO.O=C(O)c1cc(O)c2c(n1)-c1ccccc1SC2`, the ED50 with Rattus norvegicus [1] is 5.3 mg/kg; in the test with Rattus norvegicus [2] it was above 30 mg/kg.

`O=c1c(CO)coc2c1CSc1ccccc1-2`: the ED50 in the test with Rattus norvegicus [1] and in the test on Rattus norvegicus [2] was above 30 mg/kg each time.

For `NCCO.O=C(O)c1cc(=O)c2c(o1)-c1cc(Cl)ccc1SC2`, the ED50 in the test on Rattus norvegicus [1] was 28 mg/kg; in the test on Rattus norvegicus [2], above 100 mg/kg.

Regarding `CCC(C)c1ccc2c(c1)-c1nc(C(=O)O)cc(O)c1CS2.NCCO` (stereo not drawn), the ED50 was 8.2 mg/kg in the test on Rattus norvegicus [1] and 27 mg/kg with Rattus norvegicus [2].

`CCC(C)c1ccc2c(c1)-c1nc(C(=O)O)cc(O)c1CS2(=O)=O` (stereo not drawn): the ED50 in the test with Rattus norvegicus [1] and with Rattus norvegicus [2] was above 30 mg/kg in each case.

For the compound `Cc1ccc(Cl)c2c1SCc1c-2oc(C(=O)O)cc1=O.NCCO`, the ED50 in the test on Rattus norvegicus [1] is 30 mg/kg; with Rattus norvegicus [2], above 100 mg/kg.

For the compound `NCCO.O=C(O)c1cc(O)c2c(n1)-c1cc(Cl)ccc1SC2`, the ED50 was 3.3 mg/kg with Rattus norvegicus [1] and 33 mg/kg in the test on Rattus norvegicus [2].

Take `Cc1ccc2c(c1)-c1oc(C(=O)O)cc(=O)c1CS2.NCCO`: the ED50 with Rattus norvegicus [1] is 19 mg/kg; in the test with Rattus norvegicus [2], above 30 mg/kg.

Regarding `O=c1c(CO)coc2c1COc1ccccc1-2`, the ED50 in the test on Rattus norvegicus [2] amounted to 23 mg/kg.

`O=C([O-])c1cc(=O)c2c(OCC(O)COc3cccc4oc(C(=O)[O-])cc(=O)c34)cccc2o1.[Na+].[Na+]` [CROMOLYN SODIUM]: the ED50 was determined as 1 mg/kg with Rattus norvegicus [1] and 16.6 mg/kg in the test on Rattus norvegicus [2].

As to `Cc1c(-c2nn[nH]n2)oc2c(c1=O)CS(=O)(=O)c1ccccc1-2`, in the test on Rattus norvegicus [2], the ED50 is 100 mg/kg.

On to `CCC(C)c1ccc2c(c1)-c1oc(C(=O)O)cc(=O)c1CS2.NCCO` (stereo not drawn), for which the results for the ED50 with Rattus norvegicus [1] and with Rattus norvegicus [2] were 25 mg/kg and above 30 mg/kg, respectively.

Take `O=C([O-])c1cc(=O)c2c(o1)-c1ccccc1OC2.[K+]`: the ED50 with Rattus norvegicus [1] was 12 mg/kg.

Regarding `Cc1ccc2c(c1)-c1nc(C(=O)O)cc(O)c1CS2.NCCO`, the ED50 with Rattus norvegicus [1] is 6.9 mg/kg; in the test with Rattus norvegicus [2] it was 34 mg/kg.

`NCCO.O=C(O)c1cc(=O)c2c(o1)-c1ccccc1SC2`: the ED50 with Rattus norvegicus [1] is 25 mg/kg; in the test on Rattus norvegicus [2], above 100 mg/kg.

These data come from ChEMBL document CHEMBL1121367, “Synthesis and antiallergic properties of some 4H,5H-pyrano[3,2-c][1]benzopyran-4-one, 4H,5H-[1]benzothiopyrano[4,3-b]pyran-4-one, and 1,4-dihydro-5h-[1]benzothiopyrano[4,3-b]pyridin-4-one derivatives” (1980).
